NPY-Y2 PAM-ag = NPY-Y2 potentiators or agonists, primary screen, cell-based | Neuropeptide Y receptor type 2 (Homo sapiens), P49146 | cells expressing NPY-Y2, potentiator/agonist read-out | activation, % at 3.6 µM | actives 0.45% (n = 220,000) | AID 1359, 2008; in the data active = activation above about 27%;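 also: cells stimulated with NPY near EC25 plus isoproterenol at EC100; 0% = vehicle plus submaximal agonist and 100% = vehicle plus saturating agonist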
NPY Y1 blocker = NPY-Y1 receptor antagonists, primary screen, cell-based; inhibition, % at 3.6 µM; Neuropeptide Y receptor type 1 (Homo sapiens), P25929; HEK293-CNG Y1 cells, membrane potential fluorescence; NPY at EC95, then isoproterenol; actives 1% (n = 200,000);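 active = inhibition above the campaign mean inhibition of all tested compounds plus 3 SD, cut at about 20% in these data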;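 also: 0% = DMSO wells given NPY plus isoproterenol and 100% = isoproterenol alone without NPY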
Target sequence (P25929 whole entry, looked up): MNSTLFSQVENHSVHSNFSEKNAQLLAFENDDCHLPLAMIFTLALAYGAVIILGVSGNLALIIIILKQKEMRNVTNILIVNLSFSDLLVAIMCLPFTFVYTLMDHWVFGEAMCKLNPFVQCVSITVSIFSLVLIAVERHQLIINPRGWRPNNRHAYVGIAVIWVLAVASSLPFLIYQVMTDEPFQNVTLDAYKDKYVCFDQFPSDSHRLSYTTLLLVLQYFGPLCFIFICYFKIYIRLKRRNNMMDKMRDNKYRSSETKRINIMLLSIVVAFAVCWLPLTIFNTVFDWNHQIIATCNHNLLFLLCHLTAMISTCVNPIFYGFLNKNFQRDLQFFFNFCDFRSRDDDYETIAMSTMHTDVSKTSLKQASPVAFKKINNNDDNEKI
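Material: Y1- and CNG-channel-expressing HEK293 cells / Probe or stimulus: NPY 25 nM then isoproterenol 1 µM plus Ro 20-1724 25 µM / Doses: 3.6 µM single dose, DMSO 0.4% / Schedule: compound incubation 1 h at room temperature, readout 45 min post-stimulation / Signal: membrane potential fluorescence / Benchmarks: isoproterenol-only wells as full block versus NPY-plus-isoproterenol wells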
NPY1 pot ag = NPY-Y1 receptor potentiators or agonists, primary screen, cell-based | Neuropeptide Y receptor type 1 (Homo sapiens), P25929 | NPY-Y1 expressing cells, potentiator/agonist activation | activation, % at 3.6 µM | actives 0.37% (n = 220,000) | AID 1304, 2008; in the data active = activation above about 33%, passing the limit was not always enough;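 also: cells stimulated with NPY at EC10 then isoproterenol at EC100; 0% = low agonist plus stimulus and 100% = saturating agonist plus stimulus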
NPY-Y2 antag = NPY-Y2 receptor antagonists, primary screen, cell-based | actives 0.99% (n = 140,000) | AID 793, 2007 | inhibition, % at 2.7 µM | NPY-Y2 expressing cells, antagonist mode; in the data active = inhibition above about 17%;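 also: 0% = vehicle with agonist challenge and 100% = reference antagonist with challenge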
WT yeast gro inh = growth inhibition of WT strain, primary screen, mitochondrial fusion inhibitor project, WT and mutant strains, chemical genetic; inhibition, % at 10 µM; actives 2.1% (n = 190,000); AID 1362, 2008; mitochondrial fusion phenotypic screen; in the data active = inhibition above about 58%; tested in S. cerevisiae
RAM network inh = inhibitors of the yeast RAM network, primary screen, dse1pr::URA3 reporter, 5-FOA selection; S. cerevisiae dse1pr::URA3 reporter, 5-FOA growth OD615, 2 d; analog-sensitive cbk1-as2 kinase mutant strain; inhibition, % at 50 µM; actives 1.8% (n = 190,000);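 active = inhibition above a set limit, 3 SD over mean compound inhibition, cut at about 8.4% in these data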;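 also: 0% = DMSO-only wells with no growth and 100% = 10 µM 1-NA-PP1 full growth; inhibition rescues growth on 5-FOA so higher OD means more RAM inhibition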
NPY1 antag ctr = NPY-Y1 receptor antagonists, selectivity check, counter-screen for NPY-Y2 antagonist project, cell-based | shares compounds with NPY-Y2 antag | cell-based NPY-Y1 antagonism counterscreen | inhibition, % at 3.6 µM | actives 19% (n = 710) | AID 1256, 2008; in the data active = inhibition above about 20%;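 also: cells challenged with NPY then isoproterenol with cAMP sensed through a CNG channel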
NPY2 antag conf = NPY-Y2 receptor antagonists, retest of hits, confirmation, HEK293-CNG cells, membrane potential fluorescence, triplicate; HEK293 NPY-Y2 CNG channel; actives 32% (n = 710); inhibition, % at 2.8 µM; shares compounds with NPY-Y2 antag;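 active = mean inhibition of triplicate wells above the hit cutoff set in the primary screen, cut at about 17% in these data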;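 also: 0% = DMSO with NPY challenge and 100% = BIIE0246 high control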
* hit, by the source's call. In the library only some 4.9% were active in any assay of this set; here they are far more common.

For c1ccc(-c2ccccc2OCCCN2CCCC2)cc1 the results were NPY-Y2 PAM-ag 1.3, NPY Y1 blocker 16.8, NPY1 pot ag -0.9, NPY-Y2 antag 6.2, WT yeast gro inh 5.5 and RAM network inh 0.1.
For O=C(NC1CCCCC1)C(c1ccco1)N(Cc1cccnc1)C(=O)C1COc2ccccc2O1 (configuration not stated) the results were NPY-Y2 PAM-ag -4.8, NPY Y1 blocker 15.1, NPY1 pot ag -20.1, NPY-Y2 antag 18.5*, WT yeast gro inh 15.9, RAM network inh 0.3, NPY1 antag ctr 3.6 and NPY2 antag conf 5.9.
For Cc1cc(Cl)c(OCCCNCc2ccccc2)c(Br)c1 the results were NPY-Y2 PAM-ag -13.8, NPY Y1 blocker 14.1, NPY1 pot ag -50.3, NPY-Y2 antag 18.1*, WT yeast gro inh -14.4, RAM network inh 0.0, NPY1 antag ctr 16.5 and NPY2 antag conf 23.0*.
For CCCOc1ccc(C2(C(=O)O)CCCC2)cc1 the results were NPY-Y2 PAM-ag -2.3, NPY Y1 blocker 7.0, NPY1 pot ag 0.7, NPY-Y2 antag 44.4*, WT yeast gro inh -15.6, RAM network inh 1.5, NPY1 antag ctr 7.9 and NPY2 antag conf 6.3.
Cc1ccc2c(CSc3nnc(C4CC4)n3N)cc(=O)oc2c1 was read as NPY-Y2 PAM-ag 16.9, NPY Y1 blocker -4.6, NPY1 pot ag 2.0, NPY-Y2 antag 0.6, WT yeast gro inh 11.3 and RAM network inh 1.6.
Screening CN(/N=C/c1ccncc1)C1=NS(=O)(=O)c2ccccc21 returned NPY-Y2 PAM-ag 4.0, NPY Y1 blocker 3.8, NPY1 pot ag 25.3, NPY-Y2 antag 21.2*, WT yeast gro inh 13.4, RAM network inh 3.9, NPY1 antag ctr 1.6 and NPY2 antag conf 0.7.
Screening Cc1ccc(C(C(=O)NC2CCCCC2)N(Cc2ccco2)C(=O)Cc2c[nH]c3ccccc23)o1 (configuration not stated) returned NPY-Y2 PAM-ag -5.3, NPY Y1 blocker 13.8, NPY1 pot ag -4.6, NPY-Y2 antag 18.8*, WT yeast gro inh 70.7*, RAM network inh 3.0, NPY1 antag ctr 13.4 and NPY2 antag conf 10.8.
Screening Cc1ccc(NC(=S)N(Cc2cccs2)Cc2cc3cc(C)ccc3[nH]c2=O)cc1 returned NPY-Y2 PAM-ag 9.4, NPY Y1 blocker -4.8, NPY1 pot ag -20.8, NPY-Y2 antag 1.7, WT yeast gro inh 13.9 and RAM network inh 5.6.
`O=C(NC1CCCCC1)C(c1ccccc1)N(Cc1ccc2c(c1)OCO2)C(=O)c1cnsn1` (configuration not stated) gave NPY-Y2 PAM-ag -10.9, NPY Y1 blocker 12.4, NPY1 pot ag -43.0, NPY-Y2 antag 25.5*, WT yeast gro inh 17.4, RAM network inh 3.2, NPY1 antag ctr 15.7 and NPY2 antag conf 12.4.
`CN(C)S(=O)(=O)c1ccc(NCC2COc3ccccc3O2)c([N+](=O)[O-])c1` (configuration not stated) gave NPY-Y2 PAM-ag 10.2, NPY Y1 blocker 0.4, NPY1 pot ag -9.7, NPY-Y2 antag 1.3, WT yeast gro inh 1.6 and RAM network inh 2.7.
O=C(/C=C/c1cccc2ccccc12)c1ccncc1 was read as NPY-Y2 PAM-ag 7.5, NPY Y1 blocker -4.0, NPY1 pot ag -4.3, NPY-Y2 antag 20.3*, WT yeast gro inh 7.1, RAM network inh -2.0, NPY1 antag ctr 11.2 and NPY2 antag conf 18.8*.
`COC(=O)c1ccc(C(=O)OC)c(-n2c(=O)c3ccccc3c3ccccc3c2=O)c1` gave NPY-Y2 PAM-ag 11.5, NPY Y1 blocker -0.3, NPY1 pot ag 22.5, NPY-Y2 antag 18.7*, WT yeast gro inh 2.8, RAM network inh -1.1, NPY1 antag ctr 7.6 and NPY2 antag conf 15.6.
OCCNc1ncnc2c1c(-c1ccccc1)c(-c1ccccc1)n2Cc1ccco1 was read as NPY-Y2 PAM-ag -3.5, NPY Y1 blocker 3.3, NPY1 pot ag 1.3, NPY-Y2 antag 12.7, WT yeast gro inh 2.9 and RAM network inh 0.8.
Screening Cc1nc(SC2CC(=O)N(c3ccccc3)C2=O)nc2c1CCCC2 (configuration not stated) returned NPY-Y2 PAM-ag -30.6, NPY Y1 blocker 18.8, NPY1 pot ag -15.0, NPY-Y2 antag 21.0*, WT yeast gro inh -3.2, RAM network inh 7.3, NPY1 antag ctr 16.7 and NPY2 antag conf 14.0.

Screens from PubChem.
